Assay results gathered from unrelated publications.
Each line is one published result; the experiments were not run side by side. In brackets after ≈: the same amount, converted by molar mass.

`CCCn1c(O)nnc1SCC(=O)Nc1cc(C(F)(F)F)ccc1Cl` has an EC50 of 66.6 nM (Plasmodium falciparum; parasite growth, SYBR Green; 3D7).
The IC50 of `CONC(=O)OC(c1ccccc1)c1cccc(C(C)C(=O)NOC)c1` (centres unmarked) is reported as 10000 nM (FM3A; cell growth or viability; 48 h).
`NNC(=O)c1ccncc1` has an MIC of 6.3 µg/mL (≈ 45.9 µM) (Mycolicibacterium aurum; microbial growth, agar dilution).
For `Cc1nc(Nc2ccc(C)c(Cl)c2)c2c(C)noc2n1`, the EC50 was 336 nM (Plasmodium falciparum; parasite growth, SYBR Green; 3D7).
The GI50 of `COc1cc2c(cc1OS(N)(=O)=O)CCN(Cc1cc(Br)c(OC)c(OC)c1)C2` is reported as 22 nM (CNSSF-539; cell growth or viability, SRB).
With `O=C1C(O)=C([C@H]2CC[C@H](c3ccc(Cl)cc3)CC2)C(=O)c2ccccc21` the EC50 was 0.45 nM (Plasmodium falciparum; parasite growth, SYBR Green; 3D7).
`CCCCCCCCCCOc1cc2c(O)c(C(=O)OCC)cnc2cc1OCC` has an IC50 of < 5.7 nM (Plasmodium falciparum; parasite growth, SYBR Green; W2; blood stage).
With `CCN(CC)CCCC(C)Nc1ccnc2cc(Cl)ccc12` (centres unmarked) the IC50 was 0.1 µg/mL (Plasmodium falciparum; parasite growth; W2; 72 h, drug-resistant strain, blood stage).
The IC50 of `CCN(CC)CCCC(C)Nc1ccnc2cc(Cl)ccc12` (centres unmarked) is reported as 0.15 µg/mL (Plasmodium falciparum; parasite growth; W2; drug-resistant strain, blood stage).
The IC50 of `CC(C(=O)N1CCCC1)c1cccc(C(OC(=O)N2CCCC2)c2ccccc2)c1` (centres unmarked) is reported as 41000 nM (L1210; cell growth or viability; 48 h).
For `C[C@]12CC[C@H](O)C[C@@H]1CC[C@@H]1[C@@H]2CC[C@]2(C)[C@@H]([N+](=O)[O-])CC[C@@H]12`, the ED50 was 83 mg/kg (6 Hz seizures; mouse; intraperitoneal).
With `CC(C(=O)NOCc1ccccc1)c1cccc(C(OC(=O)NOCc2ccccc2)c2ccccc2)c1` (centres unmarked) the IC50 was 11000 nM (FM3A; cell growth or viability; 48 h).
With `Cc1sc(CNCCCNc2cc(=O)c3ccccc3[nH]2)c(I)c1C` the EC50 was 339 nM (Plasmodium falciparum; parasite growth, SYBR Green; 3D7).
`C[C@@]1(O)CC[C@@]2(C)[C@@H](CC[C@@H]3[C@@H]2CC[C@]2(C)[C@@H]([N+](=O)[O-])CC[C@@H]32)C1` has an ED50 of 8.8 mg/kg (6 Hz seizures; mouse; intraperitoneal).
